EphB4 antag: antagonists of human EphB4-ephrin-B2 interaction; EphB4 LBD / TNYL-RAW-Alexa532 peptide, fluorescence polarization; hit rate 0.15% among 97,000; inhibition, % at 7 µM;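 active = inhibition above the screen-wide mean inhibition plus 3 SD, cut at about 15% in these data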
Target sequence (P54760 whole entry, looked up, the tested form may be a part): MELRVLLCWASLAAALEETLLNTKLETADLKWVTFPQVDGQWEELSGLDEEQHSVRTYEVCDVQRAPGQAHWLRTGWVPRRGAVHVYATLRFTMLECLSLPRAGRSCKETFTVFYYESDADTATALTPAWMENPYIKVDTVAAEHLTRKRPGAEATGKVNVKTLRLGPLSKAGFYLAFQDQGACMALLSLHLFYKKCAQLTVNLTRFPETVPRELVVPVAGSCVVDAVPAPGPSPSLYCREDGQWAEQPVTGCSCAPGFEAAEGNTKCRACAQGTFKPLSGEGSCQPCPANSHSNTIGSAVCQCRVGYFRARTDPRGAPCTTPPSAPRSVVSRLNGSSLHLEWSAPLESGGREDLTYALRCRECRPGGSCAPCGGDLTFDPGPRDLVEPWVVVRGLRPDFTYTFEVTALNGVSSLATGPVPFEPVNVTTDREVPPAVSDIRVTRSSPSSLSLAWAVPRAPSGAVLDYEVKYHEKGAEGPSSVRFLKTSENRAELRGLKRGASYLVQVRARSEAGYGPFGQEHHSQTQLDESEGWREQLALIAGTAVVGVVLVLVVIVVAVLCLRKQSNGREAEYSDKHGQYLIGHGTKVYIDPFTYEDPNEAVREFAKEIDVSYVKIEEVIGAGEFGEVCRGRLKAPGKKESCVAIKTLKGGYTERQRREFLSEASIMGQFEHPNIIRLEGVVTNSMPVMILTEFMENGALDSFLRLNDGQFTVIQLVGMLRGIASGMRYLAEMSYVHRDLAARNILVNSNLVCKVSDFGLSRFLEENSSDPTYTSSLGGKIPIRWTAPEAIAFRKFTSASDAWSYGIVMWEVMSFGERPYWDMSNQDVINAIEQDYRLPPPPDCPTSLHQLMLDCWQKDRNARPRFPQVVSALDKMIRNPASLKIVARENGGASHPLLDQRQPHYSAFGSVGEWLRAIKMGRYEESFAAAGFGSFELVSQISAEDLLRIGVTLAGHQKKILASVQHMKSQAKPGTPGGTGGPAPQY
PostGolgi yeast: growth inhibition of a yeast mutant, post-Golgi transport screen; post-Golgi transport phenotypic cell assay; inhibition, % at 10 µM; hit rate 0.9% among 98,000; AID 739;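 note: yeast cells grown in 1536-well plates; yeast grown about 18 h at 30C before absorbance read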
E coli WT exp: blocks growth of wild type E. coli BW25113; hit rate 0.15% among 98,000; growth inhibition, % at 100 µM; AID 710; OD600 absorbance;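 active = growth inhibition above about 50% at one test dose, limit read from the data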;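 note: growth measured after 20 h incubation at 37 °C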
Ecoli tolC: blocks growth of E. coli BW25113 tolC mutant; hit rate 2.2% among 65,000; growth inhibition, % at 10 µM (by protocol); OD615; AID 573;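 active = growth inhibition at or above a cutoff equal to the mean over every tested compound plus 3 SD, cut at about 60% in these data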;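 note: growth measured after 20 h incubation at 37 °C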
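Assay system: tolC-deleted E. coli BW25113. Medium: kanamycin-containing LB broth (50 µg/mL). Dosing: 10 µM final, single dose. Timing: bacterial growth with compound for 20 h at 37 °C. Detection: A615 absorbance measurement. Read-out basis: growth inhibition in percent.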
PostGolgi ctrl: inhibits growth of the yeast control strain | AID 738 | inhibition, % at 10 µM | efflux-deficient yeast background strain, growth absorbance A615, 16 h | hit rate 5% among 98,000
Of the large screens only hits and unclear results are named; the others gave an inactive call. Compounds with a hit are over-represented: about 6% of the library has one in this group of screens. Cut-off read from the data, not from the text of the source, unless noted: active = inhibition above about 30%; inactive = the rest.

O=C(c1ccc(Cl)s1)N1CCc2ccccc21	none
O=C(N/N=C/c1ccccc1F)c1csc2c1CCCC2	none (no result: Ecoli tolC)
CCc1cccc(NS(=O)(=O)c2ccc3c(c2)oc(=O)n3C)c1	PostGolgi ctrl 31
Cc1ccc(-c2c3c(nc4sc(C(N)=O)c(N)c24)CCC3)cc1	PostGolgi ctrl 50 (no result: Ecoli tolC)
Cc1ccc(NC(=O)NC(=O)N(c2ccccc2)S(C)(=O)=O)cc1	none
Cc1cccc(N2CCN(C(=O)C(Cc3ccccc3)n3cccc3)CC2)c1C (centres undefined)	none (no result: Ecoli tolC)
O=C1CN(C(=O)CSc2nnc(-c3ccccc3)n2Cc2ccc3c(c2)OCO3)c2ccccc2N1	PostGolgi yeast 38
CC1CCC(C(C)C)C(OC(=O)CSc2nc(N)cc(=O)[nH]2)C1 (centres undefined)	PostGolgi ctrl 42 (no result: Ecoli tolC)
Cc1cc2oc(=O)cc(CN3CCc4ccccc43)c2cc1Cl	PostGolgi ctrl 36
CCC(C)NS(=O)(=O)c1ccc(-c2csnn2)s1 (centres undefined)	none (no result: Ecoli tolC)
CCOC(=O)c1c(NC(=O)c2nn(CC)cc2Br)c(C#N)nn1-c1ccccc1	none
C=CCn1c(SCc2c(Cl)cccc2Cl)nnc1-c1cccnc1	none (no result: Ecoli tolC)
CCC(=O)OCCNc1cc(Sc2nc3ccccc3s2)c2nonc2c1[N+](=O)[O-]	PostGolgi yeast 94.2, PostGolgi ctrl 97.8 (no result: Ecoli tolC)
CCCc1cc(C(=O)OC)c(NC(=O)c2cc(C)on2)s1	none (no result: PostGolgi yeast, E coli WT exp, Ecoli tolC, PostGolgi ctrl)
CCOC(=O)n1c(=O)oc2ccc(Cl)cc21	none (no result: PostGolgi yeast, E coli WT exp, Ecoli tolC, PostGolgi ctrl)
O=[N+]([O-])c1cc(S(=O)(=O)C(F)(F)F)ccc1Sc1nc2ccccc2s1	PostGolgi yeast 40.8, PostGolgi ctrl 92.3 (no result: Ecoli tolC)
c1ccc2c(c1)nnn2-c1ncnc2sc3c(c12)CCCC3	none
CCN(CC)c1ccc(-c2nn3c(-c4n[nH]c5c4CCC5)nnc3s2)cc1	Ecoli tolC 74, PostGolgi ctrl 43
Cc1nc(-n2nnc3ccccc32)c2c3c(sc2n1)CCCC3	PostGolgi ctrl 32.2
CCCCOc1ccc(C(=O)CCN2CCCCC2)cc1	none (no result: EphB4 antag, PostGolgi yeast, E coli WT exp, PostGolgi ctrl)
COc1ccccc1OCCCc1c(C)n[nH]c1C	PostGolgi yeast 108.8, PostGolgi ctrl 100.2
CCCCCCc1nc2ccccc2c(=O)n1NC(=O)c1c(O)c2cccc3c2n(c1=O)CC3	none (no result: PostGolgi yeast, E coli WT exp, Ecoli tolC, PostGolgi ctrl)
CCOc1ccc(/C=C/[N+](=O)[O-])c2ccccc12	PostGolgi yeast 78, PostGolgi ctrl 81 (no result: Ecoli tolC)
O=c1c2sc3nc(N4CCOCC4)c4c(c3c2nnn1Cc1ccccc1)CCCC4	PostGolgi ctrl 32 (no result: Ecoli tolC)
CCOC(=O)c1sc(NC(=O)CCN2C(=O)c3cccc([N+](=O)[O-])c3C2=O)c(C(=O)OCC)c1C	none (no result: Ecoli tolC)
CCN1CC=C2C(C1)C(c1ccc(Cl)s1)C(C#N)=C(N)C2(C#N)C#N (centres undefined)	none
CN(c1ccccc1)S(=O)(=O)c1ccc(NC(=O)c2ccc(-c3ccccc3)cc2)cc1	none (no result: Ecoli tolC)
CCn1cc(C(=O)OC(C)C(=O)Nc2c(C)n(C)n(-c3ccccc3)c2=O)c(=O)c2ccc(C)nc21 (centres undefined)	Ecoli tolC 99
CCOc1cc(S(=O)(=O)NCCc2cccc(C)c2)c(OCC)cc1-n1cnnn1	none
CCOC(=O)N1CCN(C(=O)CN(Cc2ccc(Cl)cc2)S(=O)(=O)c2ccc(C)cc2)CC1	none (no result: Ecoli tolC)
Cc1cc(C)nc(NC(=O)/C=C/c2cccs2)c1	none (no result: Ecoli tolC)
COc1ccc(OC)c(NC(=O)C(=O)/C=C(\O)c2cc(OC)ccc2OC)c1	PostGolgi ctrl 30 (no result: Ecoli tolC)
CCCCC(c1nnnn1C1CCCC1)N1CCN(C2CCCCC2)CC1 (centres undefined)	none
CCOc1ccc(S(=O)(=O)NCc2ccccn2)cc1	PostGolgi ctrl 30 (no result: Ecoli tolC)
Cc1ccn2c(C(=O)c3ccc(Cl)cc3)cnc2c1	none (no result: Ecoli tolC)
N#Cc1cc(N)ccc1Sc1ccc(Cl)cc1	PostGolgi ctrl 53 (no result: Ecoli tolC)
Cc1cccc(-c2nnc3n2N=C(c2ccccc2)CS3)c1	PostGolgi ctrl 38.1
O=C(c1cccnc1)N1C2CCC1CC(O)(c1ccc(F)cc1)C2 (centres undefined)	none
CCOC(=O)Nc1c(C)n(C)n(-c2ccccc2)c1=O	none (no result: EphB4 antag, PostGolgi yeast, E coli WT exp, PostGolgi ctrl)
COc1ccc(Br)cc1C1N2CC3(C)CN1CC(C)(C2)C3=O (centres undefined)	PostGolgi ctrl 39 (no result: Ecoli tolC)
COc1ccc(Cn2nnnc2C(c2cccs2)N2CCN(c3ccccc3)CC2)cc1 (centres undefined)	none
COc1ccc(-c2[nH]ncc2/C=N\NS(=O)(=O)c2ccc(Cl)cc2)cc1	PostGolgi ctrl 31 (no result: Ecoli tolC)
CC(C)Oc1ccc(C(=O)N2CCCc3ccccc32)cc1	PostGolgi ctrl 30.9
[N-]=[N+]=CC(=O)c1ccnc(C(=O)C=[N+]=[N-])c1	E coli WT exp 55
O=C(CSc1nnc(CNc2ccc(Cl)cc2)n1Cc1ccccc1)NCc1ccco1	none (no result: EphB4 antag)
Cc1ccc(C)c(Cn2c(C(=O)OC(C)C)cc3c2ccn3C)c1	none (no result: Ecoli tolC)
Cc1nc2ncnn2c(C)c1Cc1ccc(Cl)cc1F	none (no result: EphB4 antag, PostGolgi yeast, E coli WT exp, PostGolgi ctrl)
O=C(O)c1cc(NCc2ccc3c(c2)OCO3)ccc1N1CCOCC1	PostGolgi yeast 32
O=C(Nc1ccncc1)c1cc(F)cc(F)c1	none (no result: Ecoli tolC)
Cn1c(=O)c2c(ncn2Cc2ccccc2)n(C)c1=O	none (no result: PostGolgi yeast, E coli WT exp, Ecoli tolC, PostGolgi ctrl)

Screening data from PubChem BioAssay.
